This is a sample that favours compounds with a hit; in the whole collection about 7.6% have one here.
Jurkat tox 60K – cytotoxicity toward Jurkat T cells, primary screen, cytotoxicity control, cell-based, Jurkat E6.1, 60K MLSMR library; Jurkat E6.1 viability, ATP luminescence, 48 h; inhibition, % at 4 µM; 1.2% of 56,000 active; AID 463, 2006;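 active = inhibition above the mean inhibition of all tested compounds plus 3 SD, cut at about 28% in these data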
DAT uptake mod – changed hDAT dopamine uptake under cocaine IC80, either direction, primary screen, cocaine antagonist project, cell-based, LLC-PK1 hDAT, [14C]-dopamine uptake, MLSMR; LLC-PK1 hDAT cells, [14C]-dopamine uptake with cocaine IC80; actives deviate in either direction; 1.3% of 110,000 active; B-score at 10 µM; Sodium-dependent dopamine transporter (Homo sapiens), Q01959;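 active = Z score or B-score, a plate-position-corrected score, falls beyond the plate's 99.7% confidence bounds, in either direction; inactive = both scores lie inside the 99.7% bounds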;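 also: scored against the spread of the other compound wells on the same plate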
Target sequence (Q01959 whole entry, looked up): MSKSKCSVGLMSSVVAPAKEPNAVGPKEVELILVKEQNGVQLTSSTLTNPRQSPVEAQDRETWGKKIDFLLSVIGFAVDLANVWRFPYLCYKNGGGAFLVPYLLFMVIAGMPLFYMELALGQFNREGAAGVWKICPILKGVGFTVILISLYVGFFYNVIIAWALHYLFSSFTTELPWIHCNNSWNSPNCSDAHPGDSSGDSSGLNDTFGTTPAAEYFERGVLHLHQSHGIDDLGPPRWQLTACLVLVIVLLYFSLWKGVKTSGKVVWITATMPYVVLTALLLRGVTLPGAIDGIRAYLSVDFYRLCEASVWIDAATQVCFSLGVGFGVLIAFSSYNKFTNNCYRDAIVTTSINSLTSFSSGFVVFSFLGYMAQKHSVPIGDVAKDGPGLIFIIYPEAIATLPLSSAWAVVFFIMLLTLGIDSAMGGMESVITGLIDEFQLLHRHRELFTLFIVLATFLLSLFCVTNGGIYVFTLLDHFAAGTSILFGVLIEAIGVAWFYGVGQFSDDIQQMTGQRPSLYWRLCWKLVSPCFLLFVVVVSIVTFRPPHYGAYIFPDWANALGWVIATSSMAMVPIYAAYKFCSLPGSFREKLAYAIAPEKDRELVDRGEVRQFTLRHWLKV
M1 antag – antagonists of rat M1 muscarinic receptor. Muscarinic acetylcholine receptor M1 (Rattus norvegicus), P08482. CHO-M1 cells, Fluo-4 calcium, ACh EC80 antagonist mode; active compounds read low. B-score at 10 µM. 3.4% of 64,000 active. AID 628, 2007;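 active = calcium fluorescence response, raw or row-and-column corrected B-score, differing from the plate sample mean either way at a set confidence level, mostly lower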
D1 allo mod – D1 CRE-luciferase signal change, two-sided – cell-based, HEK293 D1, dopamine EC30, D1 allosteric modulator project, primary screen | B-score at 10 µM | D(1A) dopamine receptor (Homo sapiens), P21728 | 5.9% of 58,000 active | dopamine EC30 potentiation; actives deviate in either direction;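 active = luminescence count or its row- and column-corrected plate score outside the 99.7% band of the plate's sample wells, on either side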
HEK293 NFkB inh – inhibitors of PMA/ionomycin-induced NF-kB reporter, primary screen, antigen receptor NF-kB inhibitor project, cell-based, HEK-293 luciferase reporter, luminescence; HEK-293 NF-kB luciferase reporter; inhibition, % at 3 µM; 0.21% of 62,000 active;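 active = inhibition above the mean of all tested compounds plus 3 SD, cut at about 40% in these data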;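 also: 0% = stimulated DMSO wells and 100% = 10 µM reference inhibitor 5653914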
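Timing: 1 h pretreatment, 16 h stimulation, 37 °C; system: HEK-293 cells with stable firefly luciferase reporter driven by four HIV NF-kB elements; doses: 3 µM once, 0.30% DMSO; measured by: luciferase luminescence; control set: DMSO and 10 µM reference inhibitor; repeats: single test; reagent: PMA plus ionomycin mix as NF-kB-activating stimulus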
M1 ag – M1 muscarinic receptor agonists, primary screen, CHO-M1 cells, Fluo-4 calcium, agonist mode; B-score at 10 µM; AID 626, 2007; Muscarinic acetylcholine receptor M1; 3% of 64,000 active; Fluo-4 calcium fluorescence; active compounds read high;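 active = fluorescence rise, raw or as B-score row- and column-corrected plate score, outside the 99.7% band of its plate's samples, either direction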
* = called active by the depositor.

What do the screens show for `Cc1cc(N2CCC(C)CC2)nc(-n2nc(C)cc2C)n1`?
Jurkat tox 60K: 7.0; DAT uptake mod: 0.119; M1 antag: -1.15; D1 allo mod: 0.0407; HEK293 NFkB inh: 13.2; M1 ag: 0.807

What do the screens show for `CC(=O)c1cccc(N(CC(=O)N2CCCCC2)S(C)(=O)=O)c1`?
DAT uptake mod: -0.0223

Results for COc1cc(C2N(c3ccccn3)C(=O)C3CCCN32)cc(OC)c1OC (stereo not drawn) ?
Jurkat tox 60K: -0.2; DAT uptake mod: -7.88*; M1 antag: 0.353; D1 allo mod: -0.373; HEK293 NFkB inh: 8.7; M1 ag: -0.00352

What do the screens show for `CC(=O)c1cccc(NC(=O)c2cnn3ccccc23)c1`?
Jurkat tox 60K: -7.8; DAT uptake mod: 0.97; M1 antag: 0.0127; D1 allo mod: -2.62*; HEK293 NFkB inh: -11.1; M1 ag: -0.0234

Results for CCOC(=O)C1CCN(c2c(NCc3ccc(C(=O)NC(C)CC)cc3)c(=O)c2=O)CC1 (stereo not drawn) ?
Jurkat tox 60K: -3.1; DAT uptake mod: 0.157; M1 antag: 0.324; D1 allo mod: -3.21*; HEK293 NFkB inh: -1.1; M1 ag: -0.0339

What do the screens show for `CC(C)CCn1c(=O)c2ccccc2n2c(CN(C)Cc3ccccc3)nnc12`?
Jurkat tox 60K: 12.6; DAT uptake mod: -8.56*; M1 antag: -0.0502; D1 allo mod: 2.19; HEK293 NFkB inh: 27.8; M1 ag: 1.05

What do the screens show for `FC(F)(F)c1cccc(-c2nnc(-c3ccccc3)c(N3CCOCC3)n2)c1`?
DAT uptake mod: 1.83

Results for CCOC(=O)N1CCN(C(=O)CN(c2cccc(OC)c2)S(C)(=O)=O)CC1 ?
DAT uptake mod: 0.0107

How did Cn1c(C(=O)N2CCN(C(=O)c3ccco3)CC2)cc2c(=O)n(C)c3ccccc3c21 do in these assays?
Jurkat tox 60K: 1.6; DAT uptake mod: 2.18*; M1 antag: -0.369; D1 allo mod: 0.386; HEK293 NFkB inh: 5.8; M1 ag: -0.31

What do the screens show for `CCCC(=O)Nc1nc2ccc(S(=O)(=O)N3CCCCC3)cc2s1`?
Jurkat tox 60K: 78.7*; DAT uptake mod: 0.625; M1 antag: 1.36; D1 allo mod: 1.26; HEK293 NFkB inh: 26.8; M1 ag: -0.048

Results for Cc1cccc(C)c1NC(=O)CSc1nnc(-c2ccco2)c(-c2ccco2)n1 ?
DAT uptake mod: 0.385

How did O=C(O)C(O)c1ccco1 (stereo not drawn) do in these assays?
M1 antag: 0.33; M1 ag: 0.944

Results for COc1ccc(-c2csc(NC(CO)c3nc4ccccc4n3CCCO)n2)cc1 (stereo not drawn) ?
DAT uptake mod: 3.15*

Results for Cc1ccc(OCC(=O)Nc2nnn(C)n2)c(C)c1 ?
Jurkat tox 60K: -5.8; DAT uptake mod: -2.56*; M1 antag: 0.198; D1 allo mod: -1.98; HEK293 NFkB inh: 4.5; M1 ag: 0.593

How did COn1c(SC(C)C)nc2ccccc2c1=O do in these assays?
DAT uptake mod: -2.25

How did CCOC(=O)c1c(C)n(C)c2ccc(OCC(O)Cn3nc(C)c(Br)c3C)cc12 (stereo not drawn) do in these assays?
Jurkat tox 60K: -6.4; DAT uptake mod: -8.53*; M1 antag: -0.476; D1 allo mod: 0.0927; HEK293 NFkB inh: 8.4; M1 ag: 1.34

Results for Cc1cc(Oc2ccccc2)nc(OCC#N)n1 ?
Jurkat tox 60K: 2.3; DAT uptake mod: -0.256; M1 antag: 0.4; D1 allo mod: 2.87; HEK293 NFkB inh: 19.7; M1 ag: 0.097

Results for COc1ccc(C2CC(=O)c3cnc(N)nc3C2)c(OC)c1 (stereo not drawn) ?
Jurkat tox 60K: -3.9; DAT uptake mod: 0.595; M1 antag: 0.971; D1 allo mod: 1.99; HEK293 NFkB inh: 7.9; M1 ag: -0.0206

Results for COc1cccc(NC(=O)CCSc2nnc3scc(-c4ccccc4)n23)c1 ?
M1 antag: -0.0506; D1 allo mod: 4.38*; HEK293 NFkB inh: 12.7; M1 ag: -0.108

How did Cc1nc(NC(=O)c2ccccc2)sc1-c1csc(Nc2ccc(Cl)cc2Cl)n1 do in these assays?
DAT uptake mod: 2.39*

Results for CCN(CC)C(=O)CC(c1ccc2c(c1)OCO2)c1c(OC)cc(OC)c2ccc(=O)oc12 (stereo not drawn) ?
DAT uptake mod: 2.67*

What do the screens show for `COC(=O)Cc1cc(=O)[nH]c(/N=C(\N)Nc2ccccc2C)n1`?
DAT uptake mod: 0.896

Results for CCCn1c(SCC(=O)N2c3ccccc3Sc3ccccc32)nc2c1c(=O)n(C)c(=O)n2C ?
Jurkat tox 60K: -2.0; DAT uptake mod: 1.24; M1 antag: -0.402; D1 allo mod: 0.148; HEK293 NFkB inh: 3.0; M1 ag: 0.873

How did O=C(Nc1ccc2c(c1)OCCO2)NC1(C(F)(F)F)Oc2ccccc2O1 do in these assays?
Jurkat tox 60K: 24.9; DAT uptake mod: -2.95*; M1 antag: -1.68; D1 allo mod: -3*; HEK293 NFkB inh: 12.2; M1 ag: 0.095

What do the screens show for `CCOC(=O)Cc1csc(NS(=O)(=O)c2ccccc2)n1`?
DAT uptake mod: -0.119

What do the screens show for `CC(=O)N1CC=C2C(C#N)=C(N)C(C#N)(C#N)[C@H](c3ccoc3)[C@H]2C1`?
DAT uptake mod: -0.0229; M1 antag: -1.36; M1 ag: 4.75

Results for N/C(=N\c1nc2c(c(=O)[nH]1)CCC2)Nc1ccccc1C(F)(F)F ?
DAT uptake mod: 0.399

What do the screens show for `CC(=O)N1CCc2c(sc(NC(=O)c3ccc4c(c3)OCCO4)c2C#N)C1`?
Jurkat tox 60K: 88.3*; DAT uptake mod: 0.0113; M1 antag: 0.56; HEK293 NFkB inh: 5.3; M1 ag: -0.264

Results for CC(C)(C)c1ccc(-c2noc(CCC(N)=O)n2)cc1 ?
Jurkat tox 60K: -5.4; DAT uptake mod: 1.44; M1 antag: -0.307; D1 allo mod: -3.48*; HEK293 NFkB inh: 85.7*; M1 ag: -0.501

How did CCOc1ccc2nc(SCC(=O)NCc3ccc4c(c3)OCO4)[nH]c2c1 do in these assays?
DAT uptake mod: 0.0527

How did CCOc1ccc(-c2[nH]ncc2Oc2ccccc2OC)c(O)c1 do in these assays?
Jurkat tox 60K: -1.7; DAT uptake mod: -0.00751; M1 antag: 0.0179; D1 allo mod: -0.823; HEK293 NFkB inh: 6.5; M1 ag: 1.62

Bioassay records as filed in PubChem BioAssay.
